Measurements: ChEMBL document CHEMBL4351005, “Human constitutive androstane receptor agonist DL5016: A novel sensitizer for cyclophosphamide-based chemotherapies” (Eur J Med Chem, 2019)
≈ marks a conversion by molar mass, not a printed value.

How the values were obtained:
[1] = target: T1, Nuclear receptor subfamily 1 group I member 3 (Homo sapiens, UniProt Q14994); experiment: Agonist activity at human constitutive androstane receptor expressed in HepG2 cells co-expressing CYP2B6 incubated for 23 hrs by One-Glo luciferase reporter gene assay; format: cell-based
T1 sequence (Q14994 whole entry): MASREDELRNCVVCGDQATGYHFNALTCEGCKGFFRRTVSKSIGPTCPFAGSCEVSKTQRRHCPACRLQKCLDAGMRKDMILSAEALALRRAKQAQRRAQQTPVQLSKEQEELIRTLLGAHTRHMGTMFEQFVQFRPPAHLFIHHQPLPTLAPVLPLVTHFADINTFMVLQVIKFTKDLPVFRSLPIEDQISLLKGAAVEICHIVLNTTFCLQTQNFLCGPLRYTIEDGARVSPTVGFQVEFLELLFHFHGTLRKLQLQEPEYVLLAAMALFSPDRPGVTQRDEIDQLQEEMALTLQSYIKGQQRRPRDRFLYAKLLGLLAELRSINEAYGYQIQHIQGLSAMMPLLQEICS
Outline: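 HepG2-CYP2B6-hCAR stable reporter cells, 2,500/well, attached 5 h at 37 °C/5% CO₂. Compounds in DMSO, 16 final concentrations from 6.41 pM to 92 μM (1:3 steps), with PK11195 at 0.75 μM final; final DMSO 0.46%. After 23 h, viability read by CellTiter-Fluor (ex 405/em 540 nm), then ONE-Glo luminescence (30 min, RT) in RLU.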

[2] = target: T1, Nuclear receptor subfamily 1 group I member 3; experiment: Agonist activity at human constitutive androstane receptor expressed in HepG2 cells co-expressing CYP2B6 at 1 uM incubated for 23 hrs by One-Glo luciferase reporter gene assay; format: cell-based; details: hepg2, 23 h
[3] = target: T2, Nuclear receptor subfamily 1 group I member 2 (Homo sapiens, UniProt O75469); experiment: Agonist activity at human PXR expressed in HepG2 cells co-expressing CYP2B6 at 1 uM incubated for 23 hrs by One-Glo luciferase reporter gene assay; format: cell-based; details: hepg2, 23 h
T2 sequence (O75469 whole entry): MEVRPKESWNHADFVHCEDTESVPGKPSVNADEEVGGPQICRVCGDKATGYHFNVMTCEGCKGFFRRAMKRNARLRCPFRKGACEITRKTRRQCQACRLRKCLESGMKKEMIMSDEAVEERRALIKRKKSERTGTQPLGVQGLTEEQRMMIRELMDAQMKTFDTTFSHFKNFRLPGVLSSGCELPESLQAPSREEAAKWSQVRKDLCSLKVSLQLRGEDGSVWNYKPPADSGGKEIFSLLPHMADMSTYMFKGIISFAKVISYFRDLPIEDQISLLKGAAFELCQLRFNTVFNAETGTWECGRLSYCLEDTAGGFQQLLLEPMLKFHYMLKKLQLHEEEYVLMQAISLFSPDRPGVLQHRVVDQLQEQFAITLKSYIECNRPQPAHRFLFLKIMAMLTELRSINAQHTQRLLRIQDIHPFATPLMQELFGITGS

[4] = target: T1, Nuclear receptor subfamily 1 group I member 3; experiment: Ratio of Emax to EC50 for human constitutive androstane receptor expressed in HepG2 cells co-expressing CYP2B6
[5] = target: T1, Nuclear receptor subfamily 1 group I member 3; experiment: Induction of constitutive - androstane receptor in human primary hepatocytes assessed as upregulation of CYP2B6 mRNA expression measured after 24 hrs by RT-PCR analysis; format: cell-based
Outline: (§1)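 Primary human hepatocytes (donors HL-#131 and #133), viability >90%, 0.75×10⁶ cells/well, Matrigel overlay 0.25 mg/mL. Dosed 36 h post-seeding at 0.1, 0.5 and 1 μM (vehicle 0.1% DMSO; rifampin 10 μM reference) for 24 h. RT-PCR fold over control = 2^ΔΔCt versus GAPDH; mean ± SD, three independent experiments.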

[6] = target: T1, Nuclear receptor subfamily 1 group I member 3; experiment: Induction of constitutive androstane receptor in human primary hepatocytes assessed as upregulation of CYP3A4 mRNA expression measured after 24 hrs by RT-PCR analysis; format: cell-based; outline: as §1
[7] = target: T1, Nuclear receptor subfamily 1 group I member 3; experiment: Induction of adenoviral enhanced yellow fluorescent protein tagged constitutive androstane receptor translocation from cytoplasm to nucleus in human primary hepatocytes at 1 uM measured after 8 hrs by DAPI staining based fluorescent microscopic analysis; format: cell-based
Outline: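 Hepatocytes (60,000/well, collagen plates) infected overnight with Ad/EYFP-hCAR (3 μL/mL), then treated 8 h at 1 μM; controls 0.1% DMSO, phenobarbital 1 mM. Cells PFA-fixed and DAPI-stained; five images per well. Translocation % = cells with ≥50% nuclear overlap with EYFP-hCAR ÷ EYFP-positive cells; mean ± SD of five images.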

[8] = Stability of compound; format: physicochemical
[9] = Aqueous solubility of compound measured after 6 hrs by reverse phase HPLC analysis; format: physicochemical; details: water
Outline: (§2)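 6 mg solid in 1 mL water or PBS (pH 7.4), shaken 6 h at 25 °C, centrifuged, and the supernatant filtered. Filtrate quantified by C18 reverse-phase HPLC: water-acetonitrile-triethylamine 30:70:0.01, 1 mL/min, UV 312 nm. Standard curve from solutions of known concentration.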

[10] = Aqueous solubility of the compound in phosphate buffer at pH 7.4 measured after 6 hrs by reverse phase HPLC analysis; format: physicochemical; details: pH 7.4, 6 h; outline: as §2
[11] = Lipophilicity, logP of compound; format: physicochemical; details: octanol/water
SUD4 [12] = experiment: Potentiation of cyclophospamide/doxorubicin/vincristine/prednisone induced cytotoxicity against human SUDHL4 cells co-cultured with human primary hepatocytes assessed as reduction in cell viability after 24 hrs; format: functional, cell-based
Outline: (§3)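 Hepatocytes pretreated 24 h with 1 μM test agent or 0.1% DMSO. 0.5×10⁶ SU-DHL-4 cells then added in membrane inserts (Williams' E). Co-cultures exposed with or without CHOP (5, 100, 500 μM; time course at 100 μM), plus or minus 1 μM agent. Viability by trypan blue exclusion at 24 h or set times, as % of vehicle; three independent measurements.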

SUD4 [13] = experiment: Potentiation of cyclophospamide/doxorubicin/vincristine/prednisone induced cytotoxicity against human SUDHL4 cells co-cultured with human primary hepatocytes assessed as reduction in cell viability at 1 uM; format: functional, cell-based; details: TDE = time-dependent effect; outline: as §3
[14] = target: T1, Nuclear receptor subfamily 1 group I member 3; experiment: Induction of constitutive - androstane receptor in human primary hepatocytes assessed as upregulation of CYP2B6 protein expression measured after 72 hrs by Western blot analysis; format: cell-based
Outline: (§4)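 Hepatocytes from donors #131 and #133, dosed 36 h after seeding at 0.1, 0.5 and 1 μM (0.1% DMSO vehicle) for 72 h. Homogenate proteins run on 4–12% SDS-PAGE and immunoblotted: anti-CYP2B6 1:200, anti-CYP3A4 1:5000, β-actin 1:50,000 loading control. HRP secondaries, ECL detection.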

[15] = target: T1, Nuclear receptor subfamily 1 group I member 3; experiment: Induction of constitutive androstane receptor in human primary hepatocytes assessed as upregulation of CYP3A4 protein expression measured after 72 hrs by Western blot analysis; format: cell-based; outline: as §4
SUD4 [16] = experiment: Antiproliferative activity against human SUDHL4 cells co-cultured with human primary hepatocytes assessed as reduction in cell viability at 1 uM after 24 hrs; format: cell-based; details: sud4, 24 h; outline: as §3
[17] = target: T1, Nuclear receptor subfamily 1 group I member 3; experiment: Induction of constitutive - androstane receptor in human primary hepatocytes assessed as upregulation of CYP2B6 mRNA expression at 0.5 to 5 uM after 24 hrs by RT-PCR analysis; format: cell-based
[18] = target: T1, Nuclear receptor subfamily 1 group I member 3; experiment: Induction of constitutive - androstane receptor in human primary hepatocytes assessed as upregulation of CYP3A4 mRNA expression at 0.5 to 5 uM after 24 hrs by RT-PCR analysis; format: cell-based

EC50 [1]	Activity [2]	Ratio [4]	Structure (SMILES)	further results
460 nM	Active	7.4 µM⁻¹	Clc1ccc(-c2nc3sccn3c2CNC2Cc3ccccc3C2)cc1	Activity [3]: Active
1600 nM	Active	2.4 µM⁻¹	c1ccc2c(c1)CC(NCc1c(-c3ccc4ccccc4c3)nc3sccn13)C2	Activity [3]: Active
190 nM	Active	13 µM⁻¹	Clc1ccc(-c2nc3sccn3c2COCCc2ccc(Cl)c(Cl)c2)cc1	Activity [3]: Active
930 nM	–	3.4 µM⁻¹	Clc1cccc(-c2nc3sccn3c2CNCCc2ccc(Cl)c(Cl)c2)c1	–
10000 nM	–	0.74 µM⁻¹	CC(C)(C)c1ccc(-c2nc3sccn3c2CNCCc2ccc(Cl)c(Cl)c2)cc1	–
740 nM	Active	3.9 µM⁻¹	Clc1ccc(-c2nc3sccn3c2CNCCc2ccccc2)cc1	Activity [3]: Active
1500 nM	Active	2.4 µM⁻¹	Clc1ccc(CCNCc2c(-c3ccc4ccccc4c3)nc3sccn23)cc1Cl	Activity [3]: Active
1100 nM	–	2.1 µM⁻¹	CN(CCc1ccc(Cl)c(Cl)c1)Cc1c(-c2ccc(Cl)cc2)nc2sccn12	–
1300 nM	–	2.3 µM⁻¹	Clc1ccc(-c2nc3occn3c2CNCCc2ccc(Cl)c(Cl)c2)cc1	–
3200 nM	–	1.1 µM⁻¹	Clc1ccc(-c2nc3sccn3c2CNCCc2ccc(Br)cc2)cc1	–
2700 nM	–	1.4 µM⁻¹	Clc1ccc(-c2nc3sccn3c2CNCCc2c[nH]c3ccccc23)cc1	–
9200 nM	–	0.42 µM⁻¹	Clc1ccc(-c2nc3sccn3c2CNCc2ccccc2)cc1	–
400 nM	Active	7 µM⁻¹	Clc1ccc(-c2nc3sccn3c2CNCCc2ccc(Cl)c(Cl)c2)cc1	Activity [3]: Active
2100 nM	–	1.4 µM⁻¹	Fc1ccc(CCNCc2c(-c3ccc(Cl)cc3)nc3sccn23)cc1	–
1500 nM	–	1.9 µM⁻¹	N#Cc1ccc(-c2nc3sccn3c2CNCCc2ccc(Cl)c(Cl)c2)cc1	–
150 nM	Active	18 µM⁻¹	Fc1ccc(-c2nc3sccn3c2CNCCc2ccc(Cl)c(Cl)c2)cc1	–

EC50 [1]	Activity [2]	Ratio [4]	Structure (SMILES)	further results
1100 nM	–	2.4 µM⁻¹	O=C(NCCc1ccc(Cl)c(Cl)c1)c1c(-c2ccc(Cl)cc2)nc2sccn12	–
440 nM	–	6.1 µM⁻¹	Cc1ccc(-c2nc3sccn3c2CNCCc2ccc(Cl)c(Cl)c2)cc1	–
670 nM	–	4.3 µM⁻¹	COc1ccc(-c2nc3sccn3c2CNCCc2ccc(Cl)c(Cl)c2)cc1	–
2200 nM	–	1.4 µM⁻¹	Cc1cn2c(CNCCc3ccc(Cl)c(Cl)c3)c(-c3ccc(Cl)cc3)nc2s1	–
560 nM	–	4.6 µM⁻¹	Clc1ccc(CCNCc2c(-c3ccc(Br)cc3)nc3sccn23)cc1Cl	–
660 nM	–	7.4 µM⁻¹	c1ccc2c(c1)CC(NCc1c(-c3ccc4ccccc4c3)nc3occn13)C2	Activity [5]: Dose-dependent effect; Activity [6]: Active; Activity [7]: Active; Stability [8]: Stable; solubility [9]: 18 µg/mL (≈ 47.4 µM); solubility [10]: 17 µg/mL (≈ 44.8 µM); logP [11]: 4.62; Activity (SUD4 [12]): Dose-dependent effect; Activity (SUD4 [13]): Tde; Activity [14]: Dose-dependent effect; Activity [15]: Dose-dependent effect; Activity (SUD4 [16]): Non-Toxic
10000 nM	–	0.36 µM⁻¹	Oc1ccc(CCNCc2c(-c3ccc(Cl)cc3)nc3sccn23)cc1	–
63000 nM	–	0.22 µM⁻¹	Clc1ccc(-c2nc3sccn3c2CNc2ccc3ccccc3c2)cc1	–
2800 nM	–	1.1 µM⁻¹	Clc1ccc(-c2nc3sccn3c2CNCCc2cccc(Cl)c2)cc1	–
2100 nM	–	1.7 µM⁻¹	FC(F)(F)c1ccc(-c2nc3sccn3c2CNCCc2ccc(Cl)c(Cl)c2)cc1	–
920 nM	–	3 µM⁻¹	Clc1ccc(-c2nc3ncccn3c2CNCCc2ccc(Cl)c(Cl)c2)cc1	–
1900 nM	Active	1.9 µM⁻¹	c1ccc(CCNCc2c(-c3ccc4ccccc4c3)nc3sccn23)cc1	–
240 nM	Active	12 µM⁻¹	Clc1ccc(CCNCc2c(-c3ccccc3)nc3sccn23)cc1Cl	–
54000 nM	–	0.13 µM⁻¹	Clc1ccc(-c2nc3sccn3c2/C=N/CCc2ccc(Cl)c(Cl)c2)cc1	Activity [17]: Not Active; Activity [18]: Not Active
650 nM	Active	4.3 µM⁻¹	Clc1ccc(CCNCc2c(-c3ccc(Cl)cc3)nc3sccn23)cc1	Activity [3]: Active
–	Active	–	Clc1ccc(-c2nc3sccn3c2/C=N/OCc2ccc(Cl)c(Cl)c2)cc1	Activity [5]: Dose-dependent effect; Activity [6]: Active; Activity [7]: Active; logP [11]: 7.26; Activity [3]: Active; Activity [14]: Dose-dependent effect; Activity [15]: Active

Structure (SMILES)	EC50 [1]	Activity [2]	Ratio [4]	further results
CCc1nc2sccn2c1CNCCc1ccc(Cl)c(Cl)c1	8700 nM	–	0.37	–
